Data published in ChEMBL document CHEMBL1154388.

How the values were obtained:
[1] = target: T1, Metabotropic glutamate receptor 5 (Rattus norvegicus, UniProt P31424); experiment: Antagonist activity at rat mGluR5 expressed in HEK293 cells by calcium mobilization assay; type: functional, cell-based
Summary of the method: (§1)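 Rat mGluR5 in HEK293A cells and rat mGluR1 in BHK cells were loaded with a Ca²⁺-sensitive fluorescent dye and washed. Compound was added 3 s after baseline and incubated for 140 s.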

[2] = target: Metabotropic glutamate receptor 5 (Rattus norvegicus) (UniProt P31424); experiment: Positive allosteric modulator activity at rat mGluR5 receptor expressed in HEK293 cells assessed as potentiation of glutamate-induced response at 30 uM relative to glutamate; type: cell-based
Summary of the method: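 In mGluR5-expressing HEK293A cells in the calcium mobilization assay, response amplitude with test compound present is expressed as a percentage of the maximal response to glutamate. Values are the average of n≥3.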

[3] = target: T1, Metabotropic glutamate receptor 5; experiment: Displacement of [3H]3methoxy-5-(pyridin-2-ylethynyl)pyridine from rat mGluR5
[4] = target: Metabotropic glutamate receptor 1 (Rattus norvegicus, UniProt P23385); experiment: Antagonist activity at rat mGluR1 expressed in BHK cells by calcium mobilization assay; type: functional, cell-based; summary of the method: as §1
[5] = target: Metabotropic glutamate receptor 5 (Rattus norvegicus) (UniProt P31424); experiment: (§2) Positive allosteric modulator activity at rat mGluR5 receptor expressed in HEK293 cells assessed as potentiation of glutamate-induced response; type: cell-based
[6] = target: T1, Metabotropic glutamate receptor 5; experiment: as §2; type: cell-based

T1 sequence (P31424 whole entry): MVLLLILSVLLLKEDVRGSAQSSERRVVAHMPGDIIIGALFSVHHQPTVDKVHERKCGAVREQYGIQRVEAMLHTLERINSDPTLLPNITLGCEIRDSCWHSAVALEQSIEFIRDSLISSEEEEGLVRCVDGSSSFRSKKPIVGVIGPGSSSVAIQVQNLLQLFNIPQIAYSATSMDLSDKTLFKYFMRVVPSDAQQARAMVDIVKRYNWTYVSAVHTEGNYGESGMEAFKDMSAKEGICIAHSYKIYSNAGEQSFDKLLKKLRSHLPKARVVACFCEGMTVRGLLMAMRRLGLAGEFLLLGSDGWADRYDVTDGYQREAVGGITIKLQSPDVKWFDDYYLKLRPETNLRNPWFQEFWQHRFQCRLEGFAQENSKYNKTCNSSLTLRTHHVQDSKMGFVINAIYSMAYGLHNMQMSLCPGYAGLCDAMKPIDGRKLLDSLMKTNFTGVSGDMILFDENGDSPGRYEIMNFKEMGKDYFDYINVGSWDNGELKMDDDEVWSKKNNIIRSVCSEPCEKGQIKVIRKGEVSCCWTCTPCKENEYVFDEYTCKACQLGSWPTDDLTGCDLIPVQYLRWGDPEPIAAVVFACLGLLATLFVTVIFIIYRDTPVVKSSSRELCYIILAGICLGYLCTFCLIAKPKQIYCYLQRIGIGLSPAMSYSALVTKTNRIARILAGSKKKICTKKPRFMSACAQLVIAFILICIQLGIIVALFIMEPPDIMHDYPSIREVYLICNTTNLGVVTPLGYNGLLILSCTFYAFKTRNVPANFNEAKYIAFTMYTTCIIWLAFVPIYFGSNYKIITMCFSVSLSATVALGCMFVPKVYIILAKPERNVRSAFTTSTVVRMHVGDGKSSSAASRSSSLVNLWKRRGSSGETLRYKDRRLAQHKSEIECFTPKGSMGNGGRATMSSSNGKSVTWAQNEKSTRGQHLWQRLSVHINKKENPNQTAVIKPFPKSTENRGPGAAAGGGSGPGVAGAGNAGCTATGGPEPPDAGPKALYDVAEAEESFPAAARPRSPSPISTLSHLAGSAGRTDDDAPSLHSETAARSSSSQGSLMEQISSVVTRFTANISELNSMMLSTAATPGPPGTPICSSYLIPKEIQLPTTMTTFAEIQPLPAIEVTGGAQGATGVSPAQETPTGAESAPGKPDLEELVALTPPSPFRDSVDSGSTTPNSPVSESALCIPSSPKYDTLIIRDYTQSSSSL
Metabotropic glutamate receptor 5 (Rattus norvegicus), sequence (P31424 21-1203 limits assumed): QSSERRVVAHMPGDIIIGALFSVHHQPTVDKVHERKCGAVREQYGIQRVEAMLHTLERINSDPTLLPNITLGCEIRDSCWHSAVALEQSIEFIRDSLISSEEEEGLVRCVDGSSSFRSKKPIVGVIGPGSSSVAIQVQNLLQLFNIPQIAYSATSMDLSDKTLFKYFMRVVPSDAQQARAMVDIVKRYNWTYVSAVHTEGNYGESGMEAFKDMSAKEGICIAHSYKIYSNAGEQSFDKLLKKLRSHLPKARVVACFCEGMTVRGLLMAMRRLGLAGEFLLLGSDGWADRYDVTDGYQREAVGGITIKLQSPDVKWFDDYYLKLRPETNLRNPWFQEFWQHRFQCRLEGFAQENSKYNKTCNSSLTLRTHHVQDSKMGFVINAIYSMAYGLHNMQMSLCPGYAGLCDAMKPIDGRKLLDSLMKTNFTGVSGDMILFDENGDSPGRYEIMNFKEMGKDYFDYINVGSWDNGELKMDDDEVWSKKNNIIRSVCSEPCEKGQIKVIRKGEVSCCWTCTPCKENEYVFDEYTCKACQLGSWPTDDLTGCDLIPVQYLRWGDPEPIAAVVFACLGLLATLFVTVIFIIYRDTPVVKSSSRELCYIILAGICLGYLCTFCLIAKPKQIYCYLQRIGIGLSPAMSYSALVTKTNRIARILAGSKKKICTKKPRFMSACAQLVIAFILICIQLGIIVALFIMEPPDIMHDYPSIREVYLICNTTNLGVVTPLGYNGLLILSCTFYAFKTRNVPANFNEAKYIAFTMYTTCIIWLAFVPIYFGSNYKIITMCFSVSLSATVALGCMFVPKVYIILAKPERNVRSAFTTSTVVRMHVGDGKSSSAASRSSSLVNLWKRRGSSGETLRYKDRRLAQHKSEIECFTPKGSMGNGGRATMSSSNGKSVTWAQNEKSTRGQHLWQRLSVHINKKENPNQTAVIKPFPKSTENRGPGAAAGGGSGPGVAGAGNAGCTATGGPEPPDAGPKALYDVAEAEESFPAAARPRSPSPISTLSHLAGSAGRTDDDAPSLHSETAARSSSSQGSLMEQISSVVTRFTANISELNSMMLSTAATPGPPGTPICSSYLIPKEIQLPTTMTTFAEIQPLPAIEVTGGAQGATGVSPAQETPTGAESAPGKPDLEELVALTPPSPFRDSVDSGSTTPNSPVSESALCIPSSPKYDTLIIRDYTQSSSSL
Metabotropic glutamate receptor 1, sequence (P23385 whole entry): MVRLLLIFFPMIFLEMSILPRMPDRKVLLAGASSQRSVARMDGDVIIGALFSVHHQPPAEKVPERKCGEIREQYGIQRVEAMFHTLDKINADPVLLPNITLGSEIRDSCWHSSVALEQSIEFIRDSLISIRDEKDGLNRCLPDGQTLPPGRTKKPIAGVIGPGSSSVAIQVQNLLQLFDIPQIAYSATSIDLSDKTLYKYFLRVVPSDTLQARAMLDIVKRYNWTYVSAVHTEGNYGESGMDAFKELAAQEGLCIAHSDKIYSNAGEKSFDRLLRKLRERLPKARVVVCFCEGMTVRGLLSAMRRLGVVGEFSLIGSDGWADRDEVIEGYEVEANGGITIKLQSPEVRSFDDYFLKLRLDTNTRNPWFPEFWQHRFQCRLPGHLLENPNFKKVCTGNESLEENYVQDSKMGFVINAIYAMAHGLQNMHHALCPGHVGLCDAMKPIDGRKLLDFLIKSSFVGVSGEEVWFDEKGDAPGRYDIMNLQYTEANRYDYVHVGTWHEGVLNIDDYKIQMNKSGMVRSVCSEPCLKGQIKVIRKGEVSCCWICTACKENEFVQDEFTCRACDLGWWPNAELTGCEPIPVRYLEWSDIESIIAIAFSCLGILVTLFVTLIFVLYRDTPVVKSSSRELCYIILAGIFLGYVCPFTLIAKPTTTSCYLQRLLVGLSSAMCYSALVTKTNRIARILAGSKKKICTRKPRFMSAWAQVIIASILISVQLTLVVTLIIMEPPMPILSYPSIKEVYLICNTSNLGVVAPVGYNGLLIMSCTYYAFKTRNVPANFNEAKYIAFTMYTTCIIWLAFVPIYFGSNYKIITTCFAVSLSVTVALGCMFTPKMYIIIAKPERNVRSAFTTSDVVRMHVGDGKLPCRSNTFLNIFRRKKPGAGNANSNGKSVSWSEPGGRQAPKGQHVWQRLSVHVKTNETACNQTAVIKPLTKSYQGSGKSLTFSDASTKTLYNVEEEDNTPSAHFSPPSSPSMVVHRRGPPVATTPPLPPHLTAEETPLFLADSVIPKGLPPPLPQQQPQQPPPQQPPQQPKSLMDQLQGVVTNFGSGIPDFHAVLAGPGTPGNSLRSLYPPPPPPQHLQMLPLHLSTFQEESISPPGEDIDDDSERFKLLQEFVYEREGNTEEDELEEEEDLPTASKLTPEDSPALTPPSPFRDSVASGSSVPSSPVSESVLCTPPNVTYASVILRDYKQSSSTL

Row | SMILES | IC50 [1] [nM] | Activity [2] [%] | further results
1 | N#Cc1ccc2ncnc(Nc3cccc(Cl)c3)c2c1 | > 10000 | 35 | 
2 | Fc1ccc2ncnc(Nc3cccc(C(F)(F)F)c3)c2c1 | > 10000 | 32 | 
3 | COc1cccc(Nc2ncnc3ccc(F)cc23)c1 | > 10000 | 50 | 
4 | Clc1ccc2ncnc(NCCc3ccccc3)c2c1 | > 10000 | 59 | 
5 | Clc1ccc2ncnc(Oc3cccc(Br)c3)c2c1 | 6570 | 14 | 
6 | Clc1cccc(CCNc2ncnc3ccc(Cl)cc23)c1 | > 30000 |  | 
7 | Fc1ccc2ncnc(Nc3ccccc3)c2c1 | > 10000 | 58 | 
8 | Brc1ccc2ncnc(Nc3ccccc3)c2c1 | > 10000 | 42 | 
9 | Clc1ccc2ncnc(NCc3ccccc3)c2c1 | > 30000 |  | 
10 | Clc1ccc2ncnc(Sc3cccc(Br)c3)c2c1 | > 30000 |  | 
11 | Clc1cccc(CNc2ncnc3ccc(Cl)cc23)c1 | > 30000 |  | 
12 | COc1cccc(Nc2ncnc3ccc(Br)cc23)c1 | > 10000 | 34 | 
13 | Brc1cccc(Sc2ncnc3ccc(Br)cc23)c1 | > 30000 |  | 
14 | Clc1ccc(CNc2ncnc3ccc(Cl)cc23)cc1 | > 30000 |  | 
15 | CN(c1cccc(Br)c1)c1ncnc2ccc(Cl)cc12 | > 30000 |  | 
16 | Brc1cccc(Oc2ncnc3ccc(Br)cc23)c1 | > 10000 | 49 | 
17 | Clc1ccc(CCNc2ncnc3ccc(Cl)cc23)cc1 | > 30000 |  | 
18 | Fc1cc(Cl)cc(Nc2ncnc3ccc(F)cc23)c1 | > 10000 | 56 | 
19 | Clc1ccc2ncnc(Nc3ccccc3)c2c1 | > 10000 | 31 | 
20 | CCc1cccc(Nc2ncnc3ccc(F)cc23)c1 |  |  | Activity [5]: 52%; EC50 [6]: > 10000 nM
21 | Fc1ccc2ncnc(Nc3ccc(F)c(Cl)c3)c2c1 | > 10000 |  | 
22 | Clc1ccc2nccc(Nc3cccc(Br)c3)c2c1 | > 30000 |  | 
23 | CN(c1cccc(Br)c1)c1ncnc2ccc(Br)cc12 | > 30000 |  | 
24 | Clc1ccc2ncnc(NCCc3ccccc3Cl)c2c1 | > 30000 |  | 
25 | Clc1ccc2ncnc(NCc3ccccc3Cl)c2c1 | > 30000 |  | 

Second part, led by results:

Row | IC50 [1] [nM] | Activity [2] [%] | SMILES | further results
26 | 1350 | 3.5 | Cc1cccc(Nc2ncnc3ccc(F)cc23)c1 | 
27 | 130 | 2.8 | Clc1cccc(Nc2ncnc3ccc(Cl)cc23)c1 | 
28 | 3720 | 5.2 | Fc1ccc2ncnc(Nc3cccc(Cl)c3F)c2c1 | 
29 | 1510 | 13 | COc1ccc2ncnc(Nc3cccc(Cl)c3)c2c1 | 
30 | 96 | 0.6 | Fc1ccc2ncnc(Nc3cccc(Br)c3)c2c1 | Ki [3]: 736 nM; IC50 [4]: 713 nM
31 | 1720 | 3.2 | FC(F)(F)c1cccc(Nc2ncnc3ccc(Br)cc23)c1 | 
32 | 4330 | 5.4 | Brc1cccc(Nc2nccc3ccc(Br)cc23)c1 | 
33 | 174 | 2.5 | Brc1cccc(Nc2ncnc3ccc(Br)cc23)c1 | 
34 | 1370 | 3.5 | N#Cc1cccc(Nc2ncnc3ccc(F)cc23)c1 | 
35 | 124 | 1.2 | Clc1ccc2ncnc(Nc3cccc(Br)c3)c2c1 | Ki [3]: 249 nM; IC50 [4]: 955 nM
36 | 1970 | 8.8 | Fc1cccc(Nc2ncnc3ccc(Br)cc23)c1 | 
37 | 246 | 1.2 | Cc1cccc(Nc2ncnc3ccc(Br)cc23)c1 | 
38 | 311 | 0.9 | Fc1ccc2ncnc(Nc3cccc(Cl)c3)c2c1 | 
39 | 274 | 2.4 | O=[N+]([O-])c1ccc2ncnc(Nc3cccc(Cl)c3)c2c1 | 
40 | 256 | 1.5 | Clc1cccc(Nc2ncnc3ccc(Br)cc23)c1 | Ki [3]: 116 nM; IC50 [4]: 398 nM
